Assay results from different studies.
Lines come from different studies, so protocols differ.
KIT D816V: Mast/stem cell growth factor receptor Kit (KIT, Homo sapiens, UniProt P10721, D816V)
KIT D816H: Mast/stem cell growth factor receptor Kit (KIT, Homo sapiens, UniProt P10721, D816H)

CC/C(=N\NC(=O)NCc1cccc(O)c1)c1ccc(O)c(C)c1O  inhibition (Mast/stem cell growth factor receptor Kit (KIT, Homo sapiens, UniProt P10721, V560G); enzyme activity, inhibitor; 0.1 µM): 0.1%
Cc1cc(NC(=O)c2cccc3cc(-c4cccc5[nH]nc(N)c45)ccc23)ccc1F  activity vs control (KIT D816V; enzyme activity, inhibitor; 0.1 µM): 107%
CNC(=O)c1ccc(Nc2ncc(C(F)(F)F)c(NCc3nccnc3N(C)S(C)(=O)=O)n2)cc1  remaining binding (KIT D816H; cell-free assay, competition with immobilised ligand; 0.1 µM): 71%
Nc1ncnc2occ(-c3ccc(NC(=O)Nc4cc(C(F)(F)F)ccc4F)cc3)c12  remaining signal (Mast/stem cell growth factor receptor Kit (KIT, Homo sapiens, UniProt P10721, A829P); cell-free assay, inhibitor; 20 µM): 3.7%
Cc1ccc(C(=O)NCc2ccsc2)cc1C#Cc1cn(C(C)C)c2ncnc(N)c12  activity vs control (KIT D816H; enzyme activity, inhibitor; 1 µM): 11%
N[C@@H]1CCN(c2nccc(-c3cnn4ncccc34)n2)C1  remaining binding (Mast/stem cell growth factor receptor Kit (KIT, Homo sapiens, UniProt P10721, V559D/V654A); binding; 1 µM): 100%
O=C(Nc1ccc(Oc2ccc(F)cc2)cc1)N1CCc2ncccc2[C@H]1c1ccc(F)cc1  remaining binding (Mast/stem cell growth factor receptor Kit (KIT, Homo sapiens, UniProt P10721); cell-free assay, competition with immobilised ligand; 1 µM): 97%
C[C@H]1CCN(c2nccc(-c3cnn4ncccc34)n2)C1  remaining binding (KIT D816V; binding; 1 µM): 100%
CN([C@@H]1CCc2c(CC(=O)O)c3ccccc3n2C1)S(=O)(=O)c1ccc(F)cc1  remaining binding (KIT D816H; cell-free assay, competition with immobilised ligand; 1 µM): 95%
